Calls of active or inactive are those of the source. No cut-off for these calls is given here.
What was measured:
[1] = system: Human immunodeficiency virus 1; experiment: Binding affinity to hexameric C-terminal His-tagged HIV1 NL4-3 capsid protein A14C/E45C/W184A/M185A mutant expressed in Escherichia coli BL21 codon plus (DE3)RIL assessed as association rate constant by SPR analysis
Outline: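 Disulfide-stabilised CA hexamers, isolated by size exclusion after stepwise βME dialysis, amine-coupled at 100 μg/mL (10mM sodium acetate pH 5.0) to GLH chip; IgG b12 reference surface. 25 °C; running buffer PBS, 3% DMSO, 0.005% polysorbate 20, pH 7.4. One-shot kinetics of 1:4 serial dilutions from 5 or 2 μM, 100 μl/min, 1 min association, up to 5 min dissociation.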

[2] = system: Human immunodeficiency virus 1; experiment: Antiviral activity against HIV1 NL4-3 Env-deficient pseudotype virus infected in human U87.CD4.CCR5.CXCR4 cells assessed by reduction in viral infection in early stage measured after 48 hrs by luciferase activity based single-round infection assay; format: functional, organism-based
[3] = Cytotoxicity against in human U87.CD4.CCR5.CXCR4 cells assessed as reduction in cell viability measured after 48 hrs by CCK8 assay; format: cell-based; settings: u87.cd4.ccr5.cxcr4, 48 h
Outline: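 U87 cells stably expressing CD4/CCR5 or CD4/CXCR4 were grown in a humidified 5% CO2 atmosphere at 37°C and seeded at 1.2 × 10^4 cells/well 24 h before treatment. Cells were exposed to compound (1mM-0.3μM) or DMSO for 48 h at 37°C, then to CCK-8 for 4 h at 37°C, and absorbance was read at 450 nm. Controls were untreated cells and 0.1% SDS-treated cells.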

[4] = Binding affinity to hexameric C-terminal His-tagged HIV1 NL4-3 capsid protein A14C/E45C/W184A/M185A mutant expressed in Escherichia coli BL21 codon plus (DE3)RIL assessed as dissociation constant by SPR analysis; parameters: species or system Human immunodeficiency virus 1
Outline: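 SPR at 25 °C using one-shot kinetics. Disulfide-stabilized CA hexamer was assembled by βME dialysis, isolated by SEC, and amine-coupled to a GLH chip at 100 μg/mL in 10 mM sodium acetate pH 5.0. An IgG b12 surface served as reference. Compound was injected as 1:4 serial dilutions from 5 or 2 μM in PBS with 3% DMSO and 0.005% polysorbate 20, pH 7.4, at 100 μl/min. Association was 1 min and dissociation up to 5 min.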

[5] = Therapeutic index, ratio of CC50 for cytotoxicity against human 87.CD4.CCR5.CXCR4 cells to IC50 for antiviral activity against HIV1 NL4-3 virus in human 87.CD4.CCR5.CXCR4 cells; format: toxicity, cell-based; settings: read-out: TI
Outline: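 U87.CD4.CCR5/CXCR4 cells were seeded 24 h ahead and incubated 48 h at 37°C. Antiviral arm: p24-normalised single-round luciferase pseudovirus (pNL4-3-Luc+R-E− backbone, BG505 Env), luminescence read after lysis. […] Index is CC50 divided by IC50.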

[6] = Half life in human liver microsomes; format: ADME, Microsome
[7] = system: Human immunodeficiency virus 1; experiment: Binding affinity to C-terminal His-tagged HIV1 NL4-3 capsid protein N57A mutant expressed in Escherichia coli BL21 codon plus (DE3)RIL
[8] = system: Human immunodeficiency virus 1; experiment: Binding affinity to C-terminal His-tagged HIV1 NL4-3 capsid protein M66A mutant expressed in Escherichia coli BL21 codon plus (DE3)RIL
[9] = system: Human immunodeficiency virus 1; experiment: Binding affinity to C-terminal His-tagged HIV1 NL4-3 capsid protein K70A mutant expressed in Escherichia coli BL21 codon plus (DE3)RIL
[10] = Human immunodeficiency virus 1, NL4-3, U87.CD4.CCR5.CXCR4, 48 h, read-out: IC50

Row | SMILES | Ka [1] | IC50 [2, 10] [nM] | CC50 ([3]; read-out: CC50) [nM] | IC50 ([2]; u87.cd4.ccr5.cxcr4) | CC50 [3] | Kd [4] [nM] | selectivity ratio [5] | t1/2 [6] [min] | Activity [7] | Activity [8] | Activity [9]
1 | Cc1[nH]c2ccccc2c1CC(=O)N[C@@H](Cc1ccccc1)C(=O)N(C)c1ccccc1 | 4.75 10^5/M/s | 80 | 66700 |  |  |  |  |  |  |  | 
2 | CN(C(=O)[C@@H](Cc1ccccc1)NC(=O)Cc1n[nH]c2c(N)cccc12)c1ccc2[nH]ncc2c1 |  |  |  | Not Active | Not Active |  |  |  |  |  | 
3 | CN(C(=O)[C@H](Cc1ccccc1)NC(=O)Cc1c[nH]c2c(N)cccc12)c1ccccc1 | 4.76 10^5/M/s | 62.1 | 101000 |  |  | 139 | 1630 | 15.4 |  |  | 
4 | CN(C(=O)[C@@H](Cc1ccccc1)NC(=O)Cc1c[nH]c2c(N)cccc12)c1ccccc1 |  |  |  | Not Active | Not Active |  |  |  |  |  | 
5 | Cc1[nH]c2ccccc2c1CC(=O)N[C@H](Cc1ccccc1)C(=O)N(C)c1ccccc1 |  |  |  | Not Active | Not Active |  |  |  |  |  | 
6 | Cc1[nH]c2ccccc2c1CC(=O)N[C@H](Cc1ccccc1)C(=O)N(C)c1ccc2[nH]ncc2c1 |  |  |  | Not Active | Not Active |  |  |  |  |  | 
7 | CN(C(=O)[C@H](Cc1ccccc1)NC(=O)Cc1n[nH]c2c(N)cccc12)c1ccc2[nH]ncc2c1 | 2.86 10^5/M/s | 279 | 102000 |  |  | 337 | 365 | 102 |  |  | 
8 | Cc1[nH]c2ccccc2c1CC(=O)N[C@@H](Cc1ccccc1)C(=O)N(C)c1ccc2[nH]ncc2c1 | 4.37 10^5/M/s | 20.6 | 46900 |  |  | 25 | 2280 | 1 |  |  | 
9 | CN(C(=O)C(Cc1ccccc1)NC(=O)Cc1c[nH]c2c(N)cccc12)c1ccccc1 (racemic) | 5.62 10^5/M/s | 97.2 | 83500 |  |  | 189 | 859 |  | inactive | inactive | inactive
10 | CN(C(=O)C(Cc1ccccc1)NC(=O)Cc1n[nH]c2c(N)cccc12)c1ccc2[nH]ncc2c1 (racemic) | 2.2 10^5/M/s | 2420 | 415000 |  |  | 494 | 171 |  | inactive | inactive | inactive
11 | Cc1[nH]c2ccccc2c1CC(=O)NC(Cc1ccccc1)C(=O)N(C)c1ccc2[nH]ncc2c1 (racemic) | 2.75 10^5/M/s | 38.3 | 76900 |  |  | 43.9 | 2010 |  | inactive | inactive | inactive
12 | Cc1[nH]c2ccccc2c1CC(=O)NC(Cc1ccccc1)C(=O)N(C)c1ccccc1 (racemic) | 3.07 10^5/M/s | 55.5 | 36800 |  |  |  |  |  | inactive | inactive | inactive
